Reference: ChEMBL document CHEMBL1137506, “Novel orally active, dibenzazepinone-based gamma-secretase inhibitors” (Bioorg Med Chem Lett, 2007)

Tests used:
Gamma-secretase [1] = assay: Inhibition of human gamma secretase assessed as amyloid-beta40 peptide production […] by ELISA; format: cell-based; conditions: hek293
In short: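 Cell-free assay. Membrane fractions from HEK293 cells carrying γ-secretase activity are incubated with a recombinant APP C-terminal fragment as substrate. The Aβ40 peptide produced is quantified by ELISA, and IC50 is derived from it.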

Gamma-secretase [2] = assay: Inhibition of human gamma secretase in HEK293 cells by reporter gene assay; format: cell-based
In short: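 Cellular reporter assay in HEK293 cells. The γ-secretase substrate is a Notch 1 construct fused to a Gal4/VP16 transcription factor, which drives a firefly luciferase reporter gene. IC50 is taken from inhibition of the luciferase signal.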

[3] = Maximal achievable bioavailability in human liver microsomes; format: ADME, Microsome; conditions: read-out: Max Achievable Bioavailability
In short: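 Maximal achievable bioavailability is estimated from compound incubations with liver microsomes of the stated species.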

[4] = Ratio of drug level in brain to plasma in mouse; format: ADME
Mus musculus = assay: Increase of CTF-APP ratio in po dosed transgenic mouse AD model after 2 days; format: functional
[5] = Clearance in mouse; format: ADME, organism-based; conditions: in vivo
[6] = Maximal achievable bioavailability in rat liver microsomes; format: ADME, Microsome; conditions: read-out: Max Achievable Bioavailability
[7] = Oral bioavailability in mouse at 7.8 mg/kg, po; format: ADME, organism-based; conditions: in vivo
In short: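 Oral bioavailability (F) in mice after a 7.8 mg/kg oral dose.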

[8] = Solubility of compound; format: physicochemical

| SMILES | IC50 (Gamma-secretase [1]) | IC50 (Gamma-secretase [2]) | Fh [3] | Fh [6] | also measured |
| --- | --- | --- | --- | --- | --- |
| C[C@H](OC(=O)NCC(F)(F)C(F)(F)F)C(=O)N[C@@H]1C(=O)N(C)c2ccccc2-c2ccccc21 | 8.6 nM | 1.7 nM | 72% | 70% | Kp [4]: 0.5; MED (Mus musculus): 3 mg/kg; clearance [5]: 32 mL/min/kg; bioavailability [7]: 23% |
| C[C@@H](C(=O)NCc1cc(F)cc(F)c1)C(=O)N[C@@H]1C(=O)N(C)c2ccccc2-c2ccccc21 | 2 nM | 1.6 nM |  |  |  |
| CC(OC(=O)NCC(F)(F)C(F)(F)F)C(=O)N[C@@H]1C(=O)N(C)c2ccccc2-c2ccccc21 (some centres undefined) |  | 2 nM |  |  |  |
| CC(C(=O)NC(CO)c1ccccc1)C(=O)NC1C(=O)N(C)c2ccccc2-c2ccccc21 (centres undefined) | 22000 nM | > 25000 nM |  |  |  |
| C[C@H](OC(=O)Nc1ccccc1)C(=O)NC1C(=O)N(C)c2ccccc2-c2ccccc21 (some centres undefined) | 2700 nM | 1500 nM |  |  |  |
| C[C@H](C(=O)NCc1cc(F)cc(F)c1)C(=O)N[C@@H]1C(=O)N(C)c2ccccc2-c2ccccc21 | 8.7 nM | 7.1 nM |  |  |  |
| CC(C(=O)NC(C)c1ccccc1)C(=O)NC1C(=O)N(C)c2ccccc2-c2ccccc21 (centres undefined) | 5700 nM | 6300 nM |  |  |  |
| CC(C(=O)NCc1cc(F)cc(F)c1)C(=O)NC1C(=O)N(C)c2ccccc2-c2ccccc21 (centres undefined) | 22 nM | 10 nM | 10% | 9% |  |
| C[C@H](NC(=O)[C@@H](O)c1cc(F)cc(F)c1)C(=O)N[C@@H]1C(=O)N(C)c2ccccc2-c2ccccc21 |  |  |  |  | MED (Mus musculus): 20 mg/kg |
| CC(C(=O)NC1CCc2ccccc21)C(=O)NC1C(=O)N(C)c2ccccc2-c2ccccc21 (centres undefined) | 12000 nM | 14000 nM |  |  |  |
| CC(C(=O)NC1C(=O)N(C)c2ccccc2-c2ccccc21)C(=O)NC(C)(C)c1ccccc1 (centres undefined) | > 20000 nM | > 20000 nM | 14% | 9% |  |
| CC(C(=O)NCc1cc(F)cc(F)c1)C(=O)N[C@@H]1C(=O)N(C)c2ccccc2-c2ccccc21 (mixture of isomers) | 3.1 nM | 8.8 nM |  |  |  |
| CC(C(=O)NCc1cc(F)cc(F)c1)C(=O)N[C@H]1C(=O)N(C)c2ccccc2-c2ccccc21 (mixture of isomers) | 620 nM | 580 nM |  |  |  |

More lines, main results first:

| IC50 (Gamma-secretase [1]) | IC50 (Gamma-secretase [2]) | Fh [3] | Fh [6] | SMILES | also measured |
| --- | --- | --- | --- | --- | --- |
| 3000 nM | 3300 nM |  |  | CCOCCNC(=O)C(C)C(=O)NC1C(=O)N(C)c2ccccc2-c2ccccc21 (centres undefined) |  |
| 20 nM | 42 nM | 55% | 37% | CC(C(=O)NCC(F)(F)F)C(=O)NC1C(=O)N(C)c2ccccc2-c2ccccc21 (centres undefined) |  |
| 37 nM | 24 nM |  |  | CC(C(=O)NCCC(F)(F)F)C(=O)NC1C(=O)N(C)c2ccccc2-c2ccccc21 (centres undefined) |  |
| 15 nM | 75 nM |  |  | CC(C(=O)NCc1ccccc1)C(=O)NC1C(=O)N(C)c2ccccc2-c2ccccc21 (centres undefined) |  |
| 90 nM | 210 nM | 18% | 12% | CC(C(=O)NCC1CC1)C(=O)NC1C(=O)N(C)c2ccccc2-c2ccccc21 (centres undefined) |  |
| 5300 nM | > 25000 nM |  |  | CC(C(N)=O)C(=O)NC1C(=O)N(C)c2ccccc2-c2ccccc21 (centres undefined) |  |
| 3 nM | 1.7 nM | 55% | 38% | CC(C(=O)NCC(F)(F)C(F)(F)F)C(=O)N[C@@H]1C(=O)N(C)c2ccccc2-c2ccccc21 (mixture of isomers) | Kp [4]: 0.5; MED (Mus musculus): 3 mg/kg; clearance [5]: 53 mL/min/kg; bioavailability [7]: 21%; Solubility [8]: 28 mg/mL |
